Assay results of several laboratories.
Compare with care: the assays were run in different laboratories. pIC50: −log10 of the molar value.
Read-out: cell growth or viability

| Structure (SMILES) | cell line | method | tested at | time | measurement | value |
| --- | --- | --- | --- | --- | --- | --- |
| COc1c(C)c2c(c(O)c1C/C=C(\C)CCC(=O)O)C(=O)OC2 | MDA-MB-436 |  |  |  | pIC50 | 5.95 |
| CC[C@@]1(O)C(=O)OCc2c1cc1n(c2=O)Cc2cc3ccccc3nc2-1 | MP41 | ATP luminescence |  | 72 h | pIC50 | 6.93 |
| N.N.O=C([O-])C1(C(=O)[O-])CCC1.[Pt+2] | Vero | MTT |  | 48 h | pIC50 | 3.30 |
| CC(=O)N[C@H]1[C@@H](O[C@@H]2O[C@H](C[C@@H](O)[C@H]3O[C@@H](n4ccc(=O)[nH]c4=O)[C@H](O)[C@@H]3O)[C@H](O)[C@H](O)[C@H]2NC(=O)/C=C/CCCCCCCCCC(C)C)O[C@H](CO)[C@@H](O)[C@@H]1O | SK-BR-3 | WST-1 |  |  | pIC50 | 6.96 |
| Cn1cc2cc(C(F)(F)c3nnc4ccc(-c5cnn(C6CC6)c5)nn34)c(F)cc2n1 | MKN-45 | CCK-8 |  | 72 h | pIC50 | 7.92 |
| O=C(NCc1ccccc1)c1cn(Cc2ccc(C(F)(F)F)cc2)c2ccc(Oc3ccccc3)cc2c1=O | HCC70 |  |  | 72 h | CC50 | 20500 nM |
| Cc1sc2c(c1C)C(c1ccc(Cl)cc1)=N[C@@H](CC(N)=O)c1nnc(C)n1-2 | MP41 | ATP luminescence |  | 72 h | pIC50 | 6.82 |
| COc1cc(C(=O)c2nc(-c3c[nH]c4cccc(C)c34)c[nH]2)cc(OC)c1OC | M14 | MTS |  | 72 h | pIC50 | 6.78 |
| O=C(Nc1ccc(Cl)cc1)Nc1cccc(-c2cn(Cc3ccc(Br)cc3)nn2)c1 | NCI-H1299 | CCK-8 | 50 µM | 72 h | viability | 76.7% |
| N.N.[Cl][Pt][Cl] | Vero | MTT |  | 48 h | pIC50 | 4.20 |
| COc1cc(C(=O)c2nc(-c3cccc4[nH]ccc34)c(Br)[nH]2)cc(OC)c1OC | M14 | MTS |  | 72 h | pIC50 | < 6.00 |
